{"source": "paper PMC5795620", "about": "(Journal of medicinal chemistry, 2017)", "key": {"[1]": {"assay": "Metabolic stability in swine brain homogenate", "type": "in vitro ADME", "details": "10 μM, 0-60 min"}, "[2]": {"assay": "Metabolic stability in swine plasma", "type": "in vitro ADME", "details": "60 min incubation in swine plasma"}, "[3]": {"details": "nonhuman primate, systemic administration; cited from earlier work"}, "[4]": {"assay": "Metabolic stability in mouse plasma", "type": "in vitro ADME", "details": "representative chromatogram (Figure S1)"}, "EcoHIV-infected mice": {"tested_on": "EcoHIV-infected mice", "assay": "Radial arm water maze in EcoHIV-infected mice", "type": "in vivo, mouse", "details": "control for visual or motor function; 1 mg/kg, ip, qod", "in_short": "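Male C57BL/6J mice, 5 weeks old, randomized (n = 8/group) to drug or saline starting 1 day before ip EcoHIV (2 × 106 pg p24) or sham PBS inoculation. Dosing continued through 30-day infection and testing. From day 30 p.i., six-lane opaque-water RAWM with visual cues. After hidden-platform trials, latency to a visible platform measured in the same context.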"}, "[5]": {"assay": "Overt toxicity observation in mice during 14 treatment", "type": "in vivo, mouse", "details": "1 mg/kg, ip, qod over infection period and testing"}, "EcoHIV": {"tested_on": "EcoHIV", "assay": "EcoHIV viral load in spleen and brain by qPCR", "type": "in vivo, mouse", "details": "EcoHIV-infected mice, 1 mg/kg, ip, qod"}}, "data": [{"smiles": "CC(C)OC(=O)[C@H](CCC(=O)C=[N+]=[N-])NC(=O)OC(OC(=O)C(C)(C)C)C(C)C", "note": "(mixture of isomers) [Compound 13c, Isopropyl 6-Diazo-2-(((2-methyl-1-(pivaloyloxy)propoxy)-carbonyl)amino)-5-oxohexanoate]", "values": [{"measurement": "Metabolic lability in swine brain homogenate (in words)", "setting": "[1]", "value": "readily biotransformed"}]}, {"smiles": "CC(C)OC(=O)[C@H](CCC(=O)C=[N+]=[N-])NC(=O)OCOC(=O)C(C)(C)C", "note": "[Compound 13a, Isopropyl 6-Diazo-5-oxo-2-((((pivaloyloxy)methoxy)-carbonyl)amino)hexanoate]", "values": [{"measurement": "Stability in swine plasma (in words)", "setting": "[2]", "value": "labile"}]}, {"smiles": "CC(C)OC(=O)[C@H](CCC(=O)C=[N+]=[N-])NC(=O)O[C@H](C)OC(=O)C(C)(C)C", "note": "[Compound 13b, Isopropyl 6-Diazo-5-oxo-2-(((1-(pivaloyloxy)ethoxy)-carbonyl)amino)hexanoate]", "values": [{"measurement": "Enhancement in the CSF-to-plasma ratio of 14 exposure relative to equimolar 14", "setting": "[3]", "value": "about 10 fold"}, {"measurement": "Metabolic lability in swine brain homogenate (in words)", "setting": "[1]", "value": "moderately labile"}]}, {"smiles": "CC(C)OC(=O)[C@H](CCC(=O)C=[N+]=[N-])NC(=O)OC(OC(=O)C(C)(C)C)c1ccccc1", "note": "(some centres unmarked) [Compound 13d, Isopropyl 6-Diazo-5-oxo-2-(((phenyl(pivaloyloxy)methoxy)-carbonyl)amino)hexanoate]", "values": [{"measurement": "Metabolic lability in swine brain homogenate (in words)", "setting": "[1]", "value": "readily biotransformed"}, {"measurement": "Time to complete conversion to 14 in mouse plasma", "setting": "[4]", "value": "≤ 10", "unit": "min"}]}, {"smiles": "CC(C)OC(=O)[C@H](CCC(=O)C=[N+]=[N-])NC(=O)OC(C)(C)OC(=O)C(C)(C)C", "note": "[Compound 13e, Isopropyl 6-Diazo-5-oxo-2-((((2-(pivaloyloxy)propan-2-yl)-oxy)carbonyl)amino)hexanoate]", "values": [{"measurement": "Metabolic lability in swine brain homogenate (in words)", "setting": "[1]", "value": "mostly stable"}]}, {"smiles": "[N-]=[N+]=CC(=O)CC[C@H](N)C(=O)O", "note": "[Compound 14, 6-diazo-5-oxo-L-norleucine]", "values": [{"measurement": "RAWM escape latency to a visible platform", "setting": "EcoHIV-infected mice", "value": "no effect"}, {"measurement": "Overt signs of toxicity (diarrhea, weight loss)", "setting": "[5]", "value": "no mice exhibited overt signs of toxicity"}, {"measurement": "EcoHIV viral load in the brain", "setting": "EcoHIV", "value": "no effect"}, {"measurement": "EcoHIV viral load in the spleen (DNA copies)", "setting": "EcoHIV; p = 0.022", "value": "slight increase"}]}]}
